In ChEMBL document CHEMBL1149092, “Studies on pyrrolopyrimidines as selective inhibitors of multidrug-resistance-associated protein in multidrug resistance” (J Med Chem, 2004):

Key:
[1] = target: Multidrug resistance-associated protein 1 (Homo sapiens, UniProt P33527); experiment: Inhibitory activity against human transporter MRP1 (Multidrug resistance associated protein 1) expressed in COR.L23/R cell line
Method in brief: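 Tritiated daunomycin (0.3 μCi/mL) accumulation in COR.L23/R cells (MRP-expressing human NSCLC MDR subline), seeded 48 h before the assay. Cells were washed and cell-associated radioactivity measured. 100% accumulation was set with 100 μM verapamil.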

[2] = target: ATP-dependent translocase ABCB1 (Mus musculus, UniProt P06795); experiment: Inhibitory activity against mouse transporter Pgp (P-glycoprotein) expressed in EMT6/AR1.0 cell line
Sequence of ATP-dependent translocase ABCB1 (P06795 whole entry): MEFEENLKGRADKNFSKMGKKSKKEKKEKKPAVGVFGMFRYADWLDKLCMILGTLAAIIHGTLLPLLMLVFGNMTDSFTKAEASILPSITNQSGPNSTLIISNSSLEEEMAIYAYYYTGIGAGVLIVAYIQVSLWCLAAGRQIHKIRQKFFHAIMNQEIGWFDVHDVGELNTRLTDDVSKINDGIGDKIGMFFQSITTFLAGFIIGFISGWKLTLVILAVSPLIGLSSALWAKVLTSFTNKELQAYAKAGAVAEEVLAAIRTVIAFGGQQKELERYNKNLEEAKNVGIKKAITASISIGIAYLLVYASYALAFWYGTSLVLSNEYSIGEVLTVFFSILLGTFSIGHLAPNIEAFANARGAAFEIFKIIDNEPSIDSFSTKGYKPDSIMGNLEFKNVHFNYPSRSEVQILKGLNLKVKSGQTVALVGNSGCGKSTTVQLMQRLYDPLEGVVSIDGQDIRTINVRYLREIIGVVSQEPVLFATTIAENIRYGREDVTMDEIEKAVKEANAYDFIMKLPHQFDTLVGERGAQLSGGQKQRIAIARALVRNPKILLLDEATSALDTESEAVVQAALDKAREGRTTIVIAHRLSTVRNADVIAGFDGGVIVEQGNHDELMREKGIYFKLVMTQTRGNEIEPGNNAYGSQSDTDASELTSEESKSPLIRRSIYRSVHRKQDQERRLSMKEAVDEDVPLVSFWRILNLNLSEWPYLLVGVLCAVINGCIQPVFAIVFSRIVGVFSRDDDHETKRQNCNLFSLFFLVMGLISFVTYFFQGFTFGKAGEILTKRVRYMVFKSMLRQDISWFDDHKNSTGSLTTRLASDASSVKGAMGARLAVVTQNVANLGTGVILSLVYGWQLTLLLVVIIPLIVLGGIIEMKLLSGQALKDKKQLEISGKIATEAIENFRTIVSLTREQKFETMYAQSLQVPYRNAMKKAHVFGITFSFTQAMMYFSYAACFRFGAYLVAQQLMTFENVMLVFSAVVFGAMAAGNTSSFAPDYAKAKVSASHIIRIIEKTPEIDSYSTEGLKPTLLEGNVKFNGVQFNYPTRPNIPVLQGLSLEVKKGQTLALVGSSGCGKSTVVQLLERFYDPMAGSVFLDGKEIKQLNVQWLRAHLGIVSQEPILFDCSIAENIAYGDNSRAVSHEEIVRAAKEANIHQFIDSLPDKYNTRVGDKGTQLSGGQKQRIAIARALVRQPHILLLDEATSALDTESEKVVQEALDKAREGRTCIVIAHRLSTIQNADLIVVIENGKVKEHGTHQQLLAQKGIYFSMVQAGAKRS
Method in brief: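 Accumulation protocol run as for MRP1, but in the Pgp-expressing murine mammary carcinoma EMT6/AR1.0 subline. IC50 is the mean of at least three experiments.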

Cytochrome P450 3A4 = Cytochrome P450 3A4 (Homo sapiens, UniProt P08684); experiment: Inhibitory concentration to inhibit MRP1 in CYP 3A4 assay
Sequence of Cytochrome P450 3A4 (P08684 whole entry): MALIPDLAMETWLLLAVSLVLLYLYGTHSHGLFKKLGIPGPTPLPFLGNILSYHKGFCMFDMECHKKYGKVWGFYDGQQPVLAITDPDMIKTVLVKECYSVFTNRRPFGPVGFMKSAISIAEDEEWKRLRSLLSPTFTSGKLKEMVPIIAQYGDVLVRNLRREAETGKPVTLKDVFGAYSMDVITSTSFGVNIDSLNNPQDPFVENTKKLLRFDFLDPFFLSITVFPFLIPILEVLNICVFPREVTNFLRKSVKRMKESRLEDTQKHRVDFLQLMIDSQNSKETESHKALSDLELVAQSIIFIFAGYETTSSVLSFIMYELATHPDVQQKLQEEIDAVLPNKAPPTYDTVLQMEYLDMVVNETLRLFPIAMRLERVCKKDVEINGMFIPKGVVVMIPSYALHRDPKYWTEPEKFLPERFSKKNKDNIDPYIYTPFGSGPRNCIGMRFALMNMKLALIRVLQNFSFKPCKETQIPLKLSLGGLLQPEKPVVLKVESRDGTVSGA

Mus musculus [3] = experiment: (§1) Half life in BALB/C mice at the dose of 20 mg/kg by i.v. administration; assay type: ADME, organism-based; parameters: dose 20 mg/kg, route intravenous; conditions: in vivo, iv
Method in brief: (§2)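 Female Balb/c mice, three to four per time point, were dosed iv, ip or po at 20–50 mg/kg. Blood was taken by cardiac puncture under anesthesia from 0.03 to 24 h. Plasma was methanol-extracted and analysed by HPLC. AUC (linear/log trapezoidal) and t1/2 were derived by noncompartmental analysis.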

Mus musculus [4] = experiment: (§3) Area under curve when injected intravenously in BALB/C mice at a dose of 20 mg/kg; assay type: ADME, organism-based; parameters: dose 20 mg/kg, route intravenous; conditions: in vivo, iv; method in brief: as §2
Mus musculus [5] = experiment: (§4) Maximal plasma concentration in BALB/C mice after 20 mg/kg intravenous dose; assay type: ADME, organism-based; parameters: dose 20 mg/kg, route intravenous; conditions: in vivo; method in brief: as §2
[6] = Maximal plasma concentration in BALB/C mice after 20 mg/kg intraperitoneal dose; assay type: ADME, organism-based; parameters: dose 20 mg/kg, route intraperitoneal; conditions: mouse, ip; method in brief: as §2
[7] = Half life in BALB/C mice at the dose of 50 mg/kg by p.o. administration; assay type: ADME, organism-based; parameters: dose 50 mg/kg, route oral; conditions: mouse, in vivo, po; method in brief: as §2
[8] = Area under curve when injected perorally in BALB/C mice at a dose of 50 mg/kg; assay type: ADME, organism-based; parameters: dose 50 mg/kg, route oral; conditions: mouse, in vivo, po; method in brief: as §2
[9] = Area under curve when injected intraperitoneally in BALB/C mice at a dose of 20 mg/kg; assay type: ADME, organism-based; parameters: dose 20 mg/kg, route intraperitoneal; conditions: mouse, in vivo, ip; method in brief: as §2
[10] = Half life in BALB/C mice at the dose of 20 mg/kg by i.p. administration; assay type: ADME, organism-based; parameters: dose 20 mg/kg, route intraperitoneal; conditions: mouse, in vivo, ip; method in brief: as §2
[11] = as §1; assay type: ADME, organism-based; parameters: dose 20 mg/kg, route intravenous; conditions: mouse, in vivo, iv; method in brief: as §2
[12] = Bioavailability in mouse (BALB/C) (dose 50 mg/kg p.o.); conditions: in vivo, po
[13] = Bioavailability in mouse (BALB/C) (dose 20 mg/kg i.p.); conditions: in vivo, ip
[14] = as §3; assay type: ADME, organism-based; parameters: dose 20 mg/kg, route intravenous; conditions: BALB/C, mouse, in vivo, iv; method in brief: as §2
[15] = as §4; assay type: ADME, organism-based; parameters: dose 20 mg/kg, route intravenous; conditions: BALB/C, mouse, plasma; method in brief: as §2
[16] = Maximal plasma concentration in BALB/C mice after 50 mg/kg oral dose; assay type: ADME, organism-based; parameters: dose 50 mg/kg, route oral; conditions: mouse; method in brief: as §2
[17] = Half life in BALB/C mice at the dose of 50 mg/kg by i.p. administration; assay type: ADME, organism-based; parameters: dose 50 mg/kg, route intraperitoneal; conditions: mouse, in vivo, ip; method in brief: as §2
[18] = Half life in BALB/C mice at the dose of 50 mg/kg by p.o. administration; conditions: mouse, in vivo, po

Sequence of Multidrug resistance-associated protein 1 (P33527 whole entry): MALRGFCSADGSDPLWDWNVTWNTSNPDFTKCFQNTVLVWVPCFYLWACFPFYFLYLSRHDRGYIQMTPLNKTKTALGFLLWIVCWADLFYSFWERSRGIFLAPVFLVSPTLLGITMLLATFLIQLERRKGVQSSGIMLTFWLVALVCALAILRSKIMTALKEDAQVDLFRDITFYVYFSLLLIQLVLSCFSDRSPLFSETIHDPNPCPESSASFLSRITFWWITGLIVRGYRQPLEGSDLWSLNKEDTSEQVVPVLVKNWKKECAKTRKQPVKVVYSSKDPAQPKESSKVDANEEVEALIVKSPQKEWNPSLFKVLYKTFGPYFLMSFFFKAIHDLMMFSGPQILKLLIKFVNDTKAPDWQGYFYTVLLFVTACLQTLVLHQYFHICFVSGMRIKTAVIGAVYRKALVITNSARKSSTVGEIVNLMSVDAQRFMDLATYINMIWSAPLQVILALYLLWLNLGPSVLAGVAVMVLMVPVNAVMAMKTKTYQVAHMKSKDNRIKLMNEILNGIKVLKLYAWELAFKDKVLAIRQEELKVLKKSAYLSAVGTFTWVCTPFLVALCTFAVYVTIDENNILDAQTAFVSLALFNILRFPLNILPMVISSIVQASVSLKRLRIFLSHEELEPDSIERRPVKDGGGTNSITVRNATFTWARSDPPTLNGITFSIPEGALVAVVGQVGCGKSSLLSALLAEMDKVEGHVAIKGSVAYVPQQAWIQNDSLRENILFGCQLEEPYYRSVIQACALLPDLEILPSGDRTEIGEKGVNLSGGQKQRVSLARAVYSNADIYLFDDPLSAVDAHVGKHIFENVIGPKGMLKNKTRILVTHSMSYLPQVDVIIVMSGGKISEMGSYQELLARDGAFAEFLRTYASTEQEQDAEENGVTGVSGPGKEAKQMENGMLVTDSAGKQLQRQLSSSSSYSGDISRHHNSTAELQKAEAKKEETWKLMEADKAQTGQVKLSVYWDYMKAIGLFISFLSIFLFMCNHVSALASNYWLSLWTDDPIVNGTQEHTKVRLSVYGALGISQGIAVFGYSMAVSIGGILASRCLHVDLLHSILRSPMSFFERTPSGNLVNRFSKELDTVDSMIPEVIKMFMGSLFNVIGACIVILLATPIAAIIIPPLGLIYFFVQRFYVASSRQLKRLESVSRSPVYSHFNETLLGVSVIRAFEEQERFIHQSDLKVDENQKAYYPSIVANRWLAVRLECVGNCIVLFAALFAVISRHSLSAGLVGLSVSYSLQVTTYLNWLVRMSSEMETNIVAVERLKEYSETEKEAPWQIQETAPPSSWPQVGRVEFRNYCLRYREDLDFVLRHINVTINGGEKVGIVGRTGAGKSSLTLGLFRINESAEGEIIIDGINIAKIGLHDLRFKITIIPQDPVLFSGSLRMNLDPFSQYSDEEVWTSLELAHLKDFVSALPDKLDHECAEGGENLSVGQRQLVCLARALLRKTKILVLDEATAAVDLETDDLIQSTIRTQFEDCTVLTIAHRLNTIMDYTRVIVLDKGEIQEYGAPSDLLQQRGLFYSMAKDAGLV

IC50 [1] [µM] | IC50 [2] [µM] | Compound | also measured
0.715 | 5 | N#Cc1c2n(c3c(N4CCN(CCc5ccccc5)CC4)nc(-c4ccccc4)nc13)CCCC2 | –
0.399 | 9.2 | N#Cc1c2n(c3c(N4CCN(CCc5ccc(Cl)cc5)CC4)ncnc13)CCCC2 | –
0.62 | 18 | Cc1ccccc1-c1nc(N2CCN(CCc3ccc(F)c(F)c3)CC2)c2c(n1)c(C#N)c1n2CCCC1 | –
0.218 | – | N#Cc1c2n(c3c(N4CCN(CCc5ccc(F)c(F)c5)CC4)nc(-c4cccnc4)nc13)CCCC2 | –
0.69 | 9.63 | N#Cc1c2n(c3c(N4CCN(CCc5ccccc5)CC4)ncnc13)CCCC2 | –
0.57 | 23.7 | CC(=O)Nc1ccc(-c2nc(N3CCN(CCc4ccccc4)CC3)c3c(n2)c(C#N)c2n3CCCC2)cc1 | –
0.229 | 10.5 | N#Cc1c2n(c3c(N4CCN(CCc5ccc(F)c(F)c5)CC4)ncnc13)CCCC2 | –
0.41 | 9.67 | N#Cc1c2n(c3c(N4CCN(CCc5cccc([N+](=O)[O-])c5)CC4)ncnc13)CCCC2 | –
0.043 | 3.7 | COc1cccc(CNC(=O)c2c3n(c4c(N5CCN(CCc6ccc(F)c(F)c6)CC5)ncnc24)CCCC3)c1OC | IC50 (Cytochrome P450 3A4): 2.44 µM; T1/2 (Mus musculus [3]): 0.8 h; AUC (Mus musculus [4]): 12000 ng·h/mL; Cmax (Mus musculus [5]): 4 µM
6.35 | > 50 | N#Cc1c2n(c3c(NCCN4CCc5ccccc5C4)ncnc13)CCCC2 | –
0.675 | > 50 | c1ccc(CCN2CCN(c3ncnc4c(-c5ncccn5)c5n(c34)CCCC5)CC2)cc1 | –
9 | 33 | CN(CCc1ccccc1)c1ncnc2c(C#N)c3n(c12)CCCC3 | –
0.65 | 3.7 | Cc1nc(-c2c3n(c4c(N5CCN(CCc6ccccc6)CC5)ncnc24)CCCC3)no1 | –
– | 4.79 | CCNC(=O)c1c2n(c3c(N4CCN(CCc5ccc(F)c(F)c5)CC4)ncnc13)CCCC2 | Cmax [6]: 7.34 µM; half-life [7]: 7.9 h; AUC [8]: 21100 ng·h/mL; AUC [9]: 14600 ng·h/mL; half-life [10]: 1.84 h; half-life [11]: 2.3 h; bioavailability [12]: 50%; bioavailability [13]: 85%; AUC [14]: 16900 ng·h/mL; Cmax [15]: 18.3 µM; Cmax [16]: 5.73 µM
7.35 | 13 | N#Cc1c2n(c3c(N4CCN(CCCc5ccccc5)CC4)ncnc13)CCCC2 | –
3.9 | – | N#Cc1c2n(c3c(SCc4ccc(Cl)cc4)ncnc13)CCCCC2 | –
0.105 | 1.31 | N#Cc1c2n(c3c(N4CCN(CCc5ccc(F)c(F)c5)CC4)nc(-c4ccncc4)nc13)CCCC2 | –

IC50 [1] [µM] | IC50 [2] [µM] | Compound | also measured
1.41 | > 50 | N#Cc1c2n(c3c(N4CCN(CCc5ccccc5[N+](=O)[O-])CC4)ncnc13)CCCC2 | –
6.65 | 14 | N#Cc1c2n(c3c(N4CCN(S(=O)(=O)Cc5ccccc5)CC4)ncnc13)CCCC2 | –
– | 4.95 | O=C(Nc1cccnc1)c1c2n(c3c(N4CCN(CCc5ccc(F)c(F)c5)CC4)ncnc13)CCCC2 | half-life [7]: 3.75 h; AUC [8]: 56400 ng·h/mL; half-life [17]: 4.48 h; half-life [11]: 6.72 h; bioavailability [12]: 55.5%; bioavailability [13]: 45.6%; AUC [14]: 40600 ng·h/mL; Cmax [15]: 24.5 µM; Cmax [16]: 14.3 µM
0.138 | > 50 | NC(=O)c1c2n(c3c(N4CCN(CCc5ccc(F)c(F)c5)CC4)ncnc13)CCCC2 | IC50 (Cytochrome P450 3A4): 45.8 µM; Cmax [6]: 4.43 µM; AUC [8]: 44900 ng·h/mL; AUC [9]: 13100 ng·h/mL; half-life [10]: 6.35 h; half-life [11]: 1.47 h; bioavailability [12]: 71.6%; half-life [18]: 6.86 h; bioavailability [13]: 52%; AUC [14]: 25000 ng·h/mL; Cmax [15]: 28 µM; Cmax [16]: 8.37 µM
1.85 | 23 | N#Cc1c2n(c3c(N4CCN(CC(=O)c5ccccc5)CC4)ncnc13)CCCC2 | –
0.955 | 10.6 | N#Cc1c2n(c3c(N4CCN(CCc5ccccc5Cl)CC4)ncnc13)CCCC2 | –
0.887 | 13 | N#Cc1c2n(c3c(N4CCN(CCc5ccccc5)CC4)nc(I)nc13)CCCC2 | –
0.533 | 6 | Cc1nc(-c2c3n(c4c(N5CCN(CCc6ccccc6)CC5)ncnc24)CCCC3)sc1C | –
2.8 | > 50 | CCC(=O)c1c2n(c3c(N4CCN(CCc5ccccc5)CC4)ncnc13)CCCC2 | –
0.91 | 16.5 | COC(=O)c1c2n(c3c(N4CCN(CCc5ccccc5)CC4)ncnc13)CCCC2 | –
0.523 | 12.9 | N#Cc1c2n(c3c(N4CCN(CCc5ccc([N+](=O)[O-])cc5)CC4)ncnc13)CCCC2 | –
0.061 | 3.4 | O=C(NCc1ccccn1)c1c2n(c3c(N4CCN(CCc5ccc(F)c(F)c5)CC4)ncnc13)CCCC2 | IC50 (Cytochrome P450 3A4): 30.1 µM; half-life ([11]; BALB/C): 2.5 h; AUC [14]: 7380 ng·h/mL; Cmax [15]: 11.4 µM
2.3 | 16.2 | COc1cccc(CCN2CCN(c3ncnc4c(C#N)c5n(c34)CCCC5)CC2)c1 | –
20.9 | 5.4 | N#Cc1c2n(c3c(NS(=O)(=O)Cc4ccccc4)ncnc13)CCCC2 | –
0.92 | 17.9 | N#Cc1c2n(c3c(N4CCN(CCc5cccc(Cl)c5)CC4)ncnc13)CCCC2 | –
> 50 | – | COc1ccc(CCN2CCN(c3ncnc4c(C#N)c5n(c34)CCCC5)CC2)cc1 | –

Compound | IC50 [1] [µM] | IC50 [2] [µM] | also measured
N#Cc1c2n(c3c(NCCc4ccccc4)ncnc13)CCCC2 | 6.3 | 16 | –
N#Cc1c2n(c3c(N4CCN(CCc5c[nH]c6ccccc56)CC4)ncnc13)CCCC2 | 0.6 | 5.82 | –
O=C(c1ccccc1)c1c2n(c3c(N4CCN(CCc5ccccc5)CC4)ncnc13)CCCC2 | 1.37 | 10.7 | –
